An excerpt weighted towards active compounds, which were near 4.4% of everything screened.
MPTP block – inhibitors of mitochondrial permeability transition pore | isolated mouse mitochondria, Ca2+ swelling absorbance, 30 min | 360,000 compounds, 1.4% hits | inhibition, % at 10 µM;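 active means inhibition of 50% or more, scaled per plate between neutral and stimulator controls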
SENP1 inh – SENP1 (human) catalytic domain inhibition; 360,000 compounds, 0.21% hits; inhibition, % at 10 µM; Q9P0U3; recombinant SENP1 catalytic domain, CyPet-SUMO1-YPet FRET cleavage;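 active means inhibition at least 30% at 10 µM, raw YFP signal under a set limit, fluorescence ratio 0.5 to 1.5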
Target sequence (Q9P0U3 419-644 limits assumed): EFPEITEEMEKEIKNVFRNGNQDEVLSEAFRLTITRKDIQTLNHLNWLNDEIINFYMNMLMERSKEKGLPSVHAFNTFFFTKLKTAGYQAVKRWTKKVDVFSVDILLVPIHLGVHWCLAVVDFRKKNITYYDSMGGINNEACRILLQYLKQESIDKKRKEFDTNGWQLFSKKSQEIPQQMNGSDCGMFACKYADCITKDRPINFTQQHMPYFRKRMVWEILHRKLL
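Material – human SENP1 catalytic domain · Input – SENP1 enzyme, 20 pM final · Compound dosing – single concentration of 10 µM compound, 0.5% DMSO final · Timing – enzyme reaction for 50 min at room temperature, dark · Measured by – FRET fluorescence in CFP and YFP emission channels · Control set – no-enzyme wells low, DMSO-plus-enzyme wells high control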
GRIN3A LBD mod – modulators (binders) of human NR3A ligand-binding domain | NR3A LBD differential scanning fluorimetry, Tm shift; 0% = protein alone, 100% = glycine-bound protein | Tm shift relative to glycine control, % at 25 µM | 340,000 compounds, 2.5% hits;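 active means melting temperature shift of at least 10% of the positive control shift, at one fixed dose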
EBI2 antag – blocks human EBI2 receptor beta-arrestin signaling; inhibition, % at 5 µM; P32249; 360,000 compounds, 0.81% hits; EBI2 beta-arrestin recruitment, luminescence, 7a,25-OHC stimulated; in the data active means inhibition above about 38%;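 further: enzyme fragment complementation signal reports receptor beta-arrestin coupling in cells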
Target sequence (P32249 whole entry, looked up, the tested form may be a part): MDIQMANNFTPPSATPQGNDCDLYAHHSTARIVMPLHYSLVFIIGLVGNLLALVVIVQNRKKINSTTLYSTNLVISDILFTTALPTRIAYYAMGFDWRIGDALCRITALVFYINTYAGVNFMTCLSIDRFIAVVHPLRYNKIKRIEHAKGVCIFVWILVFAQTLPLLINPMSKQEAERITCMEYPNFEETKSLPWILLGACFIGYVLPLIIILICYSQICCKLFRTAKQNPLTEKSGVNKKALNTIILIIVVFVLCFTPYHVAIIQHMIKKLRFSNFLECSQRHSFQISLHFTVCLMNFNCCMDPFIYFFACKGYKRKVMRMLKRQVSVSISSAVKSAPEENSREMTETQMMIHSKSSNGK
A number is an active result; - = inactive; . = no result shown.

SMILES	MPTP block	SENP1 inh	GRIN3A LBD mod	EBI2 antag
CCOc1ccc(/C=N/NC(=O)c2[nH]ncc2Br)c(O)c1	-	-	27	-
c1ccc(-c2csc(-c3ccc(-c4csnn4)cc3)n2)cc1	-	-	18.6	-
Cc1ccccc1NC(=O)C1CCCN1/C=C/C(=O)C(F)(F)F (stereo not drawn)	-	-	-	-
Cc1oc(-c2cccc3ccccc23)nc1CN1CCC[C@H]1CO	-	-	-	-
CCOC(=O)C1=C(c2ccccc2)c2ccccc2N(S(=O)(=O)C(F)(F)F)C1C(=O)OCC (stereo not drawn)	-	-	-	-
CCCCn1nnnc1C(c1cc2ccccc2o1)N(Cc1ccccc1)Cc1ccccc1 (stereo not drawn)	-	-	.	-
CCOC(=O)c1sc(S(C)(=O)=O)c2c1CCc1conc1-2	-	-	-	-
COc1cccc(Nc2nc(-c3cccs3)nc3ccccc23)c1	-	-	21	-
Cc1cc(C(=O)Nc2cc(C(F)(F)F)ccc2N2CCOCC2)no1	-	-	-	-
CC(C)(C)c1ccc(C(=O)N/C(=C\c2cccs2)C(=O)NCc2ccco2)cc1	-	-	-	-
CC(=O)N1CCN(C(=O)CSc2nnc(C)n2-c2ccccc2)CC1	-	-	-	-
CCOC(=O)c1[nH]c2ccc(F)cc2c1NC(=O)c1ccccc1C(=O)O	-	-	-	-
Cc1ccc2nc(-c3ccc(SCC(=O)Nc4nnc(C)s4)nc3)[nH]c2c1	-	-	23.9	-
CC(=O)Nc1ccc(N(CC(O)Cn2c3ccccc3c3ccccc32)S(=O)(=O)c2ccc(C)cc2)cc1 (stereo not drawn)	-	-	22.2	-
CCCCNc1c(-c2ccc(-c3ccc(C(C)=O)cc3)c(OC)c2)nc2cnccn12	-	-	-	49
COc1cccc(Nc2nnc(SCC(=O)Nc3sccc3C(N)=O)s2)c1	-	-	-	-
Cc1cc(NC(=O)c2cc(-c3ccccc3C)nc3ccccc23)no1	-	-	-	-
Cn1cc(C(=O)Nc2ccc(F)c(Cl)c2)cn1	-	-	-	-
COc1ccc(C2CC(c3ccccc3Cl)=NN2c2ccc(S(N)(=O)=O)cc2)cc1 (stereo not drawn)	-	-	11	-
CN1C(C(=O)c2ccccc2)=C(N)c2ccccc2S1(=O)=O	-	-	-	-
COC(=O)CNC(c1ccccc1)c1cc(Br)ccc1NS(=O)(=O)c1ccc(C)cc1 (stereo not drawn)	-	-	16	-
Cc1cc(C)nc(NS(=O)(=O)c2ccc(NC(=O)c3cccs3)cc2)n1	-	-	-	-
COC(=O)[C@]1(C)CCC[C@@]2(C)C3CC[C@@]4(C)C[C@]3(CCC21)CC4=NO (stereo partly drawn)	-	-	-	-
CCN1/C(=C\C=C(C(C)=O)C(C)=O)Sc2ccccc21	-	-	-	-
COc1cc2ccccc2cc1C(=O)N/N=C/c1cccnc1	-	-	82.9	-
SMILES	MPTP block	SENP1 inh	GRIN3A LBD mod	EBI2 antag
COc1ccc(S(=O)(=O)c2c(N)n(Cc3ccco3)c3nc4ccccc4nc23)cc1	-	-	-	-
Cc1ccc(O)c(/C=N/NC(=O)c2[nH]ncc2Br)c1	-	-	-	-
CNC(=O)c1cc(S(=O)(=O)NC2CCCCCC2)ccc1C	-	-	-	-
Cc1[nH]n2c(=O)cc(-c3ccc([N+](=O)[O-])cc3)nc2c1-c1ccccc1	-	-	14	-
CC12CC(NC(=O)N1c1cccc(C(=O)N3CCCCC3)c1)c1ccccc1O2 (stereo not drawn)	-	-	-	-
O=C(/C=C/c1ccccc1)NCCc1c[nH]c2ccccc12	-	-	-	-
COc1ccc(C2CC(c3cccc(C(F)(F)F)c3)=NN2c2ccc(S(N)(=O)=O)cc2)cc1 (stereo not drawn)	-	-	28	-
CC(=O)c1ccc(S(=O)(=O)N2CCN(S(=O)(=O)c3ccccc3C(F)(F)F)CC2)cc1	-	-	-	-
CCOc1cc(-c2sc(Nc3cc(C)ccc3OC)n[n+]2-c2ccccc2)ccc1OC	-	-	13	-
CCCc1cc(=O)oc2c(C)c(OS(C)(=O)=O)ccc12	-	-	16.0	-
Cc1cccc(C)c1NC(=O)c1c[nH]c2ccccc12	-	-	-	-
CC(C)COc1cccc(C(=O)NC(=S)Nc2cccc(NC(=O)c3ccccc3Cl)c2)c1	-	-	-	-
COc1ccc(Br)cc1CNC(=O)CCN1C(=O)COc2ccccc21	-	-	22.5	-
Cc1nc2ccccn2c1C(=O)/C=C/c1cccc([N+](=O)[O-])c1	-	-	-	42
CCOC(=O)c1nnc(-c2ccccc2)nc1Oc1ccc(Cl)cc1	-	-	11	-
O=C(Nc1nc2ccc(Cl)cc2s1)c1ccc(N2CCCCC2)c([N+](=O)[O-])c1	-	-	15	-
CC(=O)NN1C(=O)/C(=C/c2ccc(Br)o2)SC1=S	-	43	-	-
Oc1[nH]c2ccc(Br)cc2c1N=Nc1ccc(C(F)(F)F)cn1	-	-	20.8	-
CC1=C(C(=O)N2CCOCC2)C(c2ccc(C)cc2)NC(=S)N1 (stereo not drawn)	-	-	-	-
Cc1ccc(-c2cc(-c3ccc(F)cc3)n[nH]2)c(O)c1	-	-	12	-
COc1ccc(NC(=O)CN(C)C(=O)CCNC(=O)c2ccccc2OC)cc1	-	-	-	-
COc1cc(NC(=O)c2cc3cccc(OC)c3o2)cc(C(=O)Nc2cccc(C(F)(F)F)c2)c1	-	-	12	-
CCOC(=O)c1sc2ncnc(N3CCN(C)CC3)c2c1C	-	-	-	-
O=C(c1ccco1)N1CCN(c2ncnc3c2nnn3Cc2ccccc2Cl)CC1	-	-	-	-
COC(=O)c1sc(N)nc1CCNC(=O)OC(C)(C)C	-	-	.	-
SMILES	MPTP block	SENP1 inh	GRIN3A LBD mod	EBI2 antag
O=C(NNC(=O)c1ccc(Cl)cc1Cl)Nc1ccccc1	-	-	-	-
Cc1ccc(C(=O)NNC(=S)NC(=O)c2ccccc2)cc1	-	-	-	-
CC(=O)Nc1ccc(-c2csc(N/N=C\c3ccncc3)n2)cc1	-	-	15	-
COC(=O)C(NC(=O)c1ccccc1)(Nc1cc(C)cc(C)n1)C(F)(F)F (stereo not drawn)	-	-	-	-
O=S(=O)(c1ccc2nc(-c3ccccc3)[nH]c2c1)N1CCN(c2cccc(Cl)c2)CC1	-	-	17	-
CCN(Cc1ccncc1)Cc1ccc(OC)c(OC)c1	-	-	-	-
CC(=O)Nc1cccc(NC(=O)C(=O)NCC(c2ccco2)N2CCc3ccccc3C2)c1 (stereo not drawn)	-	-	-	-
COC(=O)c1ccc(/C=C(/NC(=O)c2ccccc2)C(=O)N2CCOCC2)cc1	-	-	-	-
CCCCNc1c(-c2ccc(OC)c(SC3CCCCC3)c2)nc2cnccn12	-	-	-	-
O=C(CCC1COc2ccccc2O1)Nc1ccc(Cl)cn1 (stereo not drawn)	-	-	12	-
CC[n+]1ccccc1/C=C/c1ccc(N(C)C)cc1	-	87.4	-	-
Cc1ccc(S(=O)(=O)N(C)CC(=O)NCCCn2nc(C)cc2C)cc1	-	-	13	-
CC(=O)NC(CCS(C)(=O)=O)C(=O)Nc1cc(Cl)ccc1Cl (stereo not drawn)	-	-	-	-
COCCN(Cc1nc2ccccc2c(=O)[nH]1)C(=O)COc1ccccc1-c1ccccc1	-	-	13	-

Bioassay records as filed in PubChem.
